Test results: article PMC8258284 (Infection & Chemotherapy, 2021)
Where “and” joins values, the source holds several entries; their conditions need not be identical. Identical values can stand only once. Entries after “also recorded” stand apart in the source; their conditions may differ. Counter-ions that a name gives are not always drawn. Marks after values point to notes of the source that are not given here.

How the values were obtained:
[1] = Ex vivo skin permeation and retention test; format: in vitro ADME, mice
THP-1 cell = THP-1 cell toxicity; format: cell-based, Human
Procedure, shortened: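 Non-infected THP-1 cells were PMA-transformed (72 h) and seeded at 8 × 10^5 cells/mL. Treated 24 h with NE serial dilutions (1:2–1:1,000), vehicle, or ClAlPc/PM solutions. Irradiated at 37°C with 400–700 nm light, 32 min, 5 J/cm2, or left non-irradiated, then incubated 24 h in the dark. Viability read by MTT; % toxicity calculated relative to untreated controls.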

[2] = tested on: Intracellular amastigotes of L. (V.) braziliensis; assay: Intracellular amastigote inhibition in transformed THP-1 cells; format: cell-based, Leishmania (Viannia) braziliensis
Procedure, shortened: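 PMA-differentiated (72 h) THP-1 cells infected with latent-phase L. (V.) braziliensis MHOM/BR/75/M2903 promastigotes, 8 × 10^5 cells/mL. Exposed 24 h to NE serial dilutions (1:2–1:1,000), vehicle, ClAlPc (0.04–20 µM) or PM (244.0–121,827.0 µM) solutions. Then 400–700 nm light, 32°C, 32 min, 5 J/cm2, or kept non-irradiated, followed by 24 h dark. Giemsa counts of infected/uninfected cells give % inhibition versus untreated controls. PI = % inhibition at 0 J/cm2 / % at 5 J/cm2.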

[3] = tested on: Promastigotes of L. (V.) braziliensis (MHOM/BR/75/M2903); assay: Promastigote inhibition; format: cell-based, Leishmania (Viannia) braziliensis
[4] = format: in vivo, BALB/c mice; settings: range over organs after topical NE treatment; listed as PM
Procedure, shortened: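 Healthy female BALB/c mice, 7–9 weeks (N = 3/group), received 50 μL NE topically at the tail base every three days for 15 days. ClAlPc groups were irradiated (672 ± 40 nm, 7 min, 20 J/cm2) 30 min post-application. Six days after treatment, liver, spleen, kidney and treated skin (20–25 mg) were macerated, sonicated and centrifuged 10 min at 10,000 rpm. Supernatants were taken up in Trizma buffer pH 7.8, and PM was measured by C18 HPLC after 1-fluoro-2,4-dinitrobenzene derivatization.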

cutaneous leishmaniasis = settings: different CL topical formulations alone or combined; cited from earlier work
[5] = dilution 1,000, PDT + (5 J/cm^2)
[6] = dilution 100 (0.4 µM ClAlPc), PDT + (5 J/cm^2)

Molecule	% of inhibition (mean ± SD), THP-1 cell (THP-1 cell; dilution 2, PDT + (5 J/cm^2)) [%]	% of inhibition (mean ± SD), THP-1 cell (THP-1 cell; dilution 2, PDT −) [%]	% of inhibition (mean ± SD), THP-1 cell (THP-1 cell; dilution 10, PDT + (5 J/cm^2)) [%]	% of inhibition (mean ± SD), THP-1 cell (THP-1 cell; dilution 10, PDT −) [%]	% of inhibition (mean ± SD), THP-1 cell (THP-1 cell; dilution 100, PDT + (5 J/cm^2)) [%]	% of inhibition (mean ± SD), THP-1 cell (THP-1 cell; dilution 100, PDT −)	% of inhibition (mean ± SD), THP-1 cell (THP-1 cell; [5]) [%]	% of inhibition (mean ± SD), THP-1 cell (THP-1 cell; dilution 1,000, PDT −) [%]	% of inhibition (mean ± SD), Intracellular amastigotes ([2]; dilution 50, PDT + (5 J/cm^2)) [%]	% of inhibition (mean ± SD), Intracellular amastigotes ([2]; dilution 50, PDT −) [%]	% of inhibition (mean ± SD), Intracellular amastigotes [2, 6] [%]	% of inhibition (mean ± SD), Intracellular amastigotes ([2]; dilution 100, PDT −) [%]	% of inhibition (mean ± SD), Intracellular amastigotes ([2]; dilution 300, PDT + (5 J/cm^2))	% of inhibition (mean ± SD), Intracellular amastigotes ([2]; dilution 300, PDT −) [%]	% of inhibition (mean ± SD), Intracellular amastigotes ([2]; dilution 500, PDT + (5 J/cm^2))	% of inhibition (mean ± SD), Intracellular amastigotes ([2]; dilution 500, PDT −) [%]	% of inhibition (mean ± SD), Promastigotes ([3]; dilution 2, PDT + (5 J/cm^2)) [%]	% of inhibition (mean ± SD), Promastigotes ([3]; dilution 2, PDT −) [%]	% of inhibition (mean ± SD), Promastigotes ([3]; dilution 10, PDT + (5 J/cm^2)) [%]	% of inhibition (mean ± SD), Promastigotes ([3]; dilution 10, PDT −) [%]	also measured
chloroaluminium phthalocyanine [ClAlPc (s)]	97.8 ± 0.6	4.5 ± 1.7	97.6 ± 0.5	0	49.1 ± 4.8	0%	13.8 ± 4.1	0	93.4 ± 2.8	2.8 ± 0.3	65.8 ± 4.7	0.5 ± 0.8	21.8 ± 7.0^a %	0.4 ± 0.0	6.9 ± 2.1^a %	0	100	0.3 ± 0.7	100	1.0 ± 1.0	ClAlPc retained in the epidermis/dermis ([1]; after 24 h): 26.27 μM/cm^2; ClAlPc retained by the stratum corneum ([1]; after 24 h, tape stripping): 143.97 μM/cm^2; ClAlPc skin permeation (receptor compartment) ([1]; any time point up to 24 h): No skin ClAlPc permeation was observed; also recorded: did not permeate through the skin; % of inhibition (mean ± SD), Promastigotes ([3]; dilution 100, PDT −): 0%; % of inhibition (mean ± SD), Promastigotes [3, 5]: 0%; % of inhibition (mean ± SD), Promastigotes ([3]; dilution 1,000, PDT −): 0%
NC[C@@H]1O[C@H](O[C@H]2[C@@H](O)[C@H](O[C@@H]3[C@@H](O)[C@H](N)C[C@H](N)[C@H]3O[C@H]3O[C@H](CO)[C@@H](O)[C@H](O)[C@H]3N)O[C@@H]2CO)[C@H](N)[C@@H](O)[C@@H]1O [PM (s), paromomycin sulfate]	78.7 ± 5.3	79.2 ± 3.0	34.3 ± 5.2	33.1 ± 3.5	18.6 ± 5.1	17.9 ± 8.0^a %	0.7 ± 1.0	0.3 ± 0.6	54.1 ± 2.6	60.6 ± 2.4	46.6 ± 2.8	48.5 ± 5.8	30.3 ± 2.8%	27.3 ± 8.1	0%	2.3 ± 1.1	78.7 ± 5.9	78.5 ± 3.3	98.5 ± 1.4	98.4 ± 1.6	Concentrations of PM detected in organs [4]: 27.3 - 292.5 μM/25 mg and 27.26 - 292.49 μM/25 mg; % of inhibition (mean ± SD), Promastigotes [3, 6]: 99.9 ± 0.0%; % of inhibition (mean ± SD), Promastigotes ([3]; dilution 100, PDT −): 99.9 ± 0.0%; % of inhibition (mean ± SD), Promastigotes [3, 5]: 100%; % of inhibition (mean ± SD), Promastigotes ([3]; dilution 1,000, PDT −): 100%; Healing rates (clinical efficacy) (cutaneous leishmaniasis): 53.3 to 90.0%
